The source made the active and inactive calls. The calls are words filed in the database; no cut-off is given here.
How the values were obtained:
[1] = target: Carbonic anhydrase 1 (Homo sapiens) (UniProt P00915); test: Binding affinity to human CA1 by phenol red dye based stopped flow CO2 hydration assay; conditions: filed as activator
Procedure, shortened: (§1)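 Purified recombinant human CA isoforms. CA-catalysed CO2 hydration was followed by stopped-flow with phenol red at 557 nm, taking initial rates over 10–100 s from at least six traces of the first 5–10% of reaction. Uncatalysed rates were subtracted. Activator stocks were 0.1 mM in deionised water, diluted down to 0.1 nM in assay buffer. K_A came from non-linear least-squares Michaelis–Menten fitting.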

[2] = target: Carbonic anhydrase 14 (Homo sapiens) (UniProt Q9ULX7); test: Binding affinity to human CA14 by phenol red dye based stopped flow CO2 hydration assay; conditions: filed as activator; procedure, shortened: as §1
[3] = target: T1, Amine oxidase [flavin-containing] B (Homo sapiens, UniProt P27338)
T1 sequence (P27338 whole entry): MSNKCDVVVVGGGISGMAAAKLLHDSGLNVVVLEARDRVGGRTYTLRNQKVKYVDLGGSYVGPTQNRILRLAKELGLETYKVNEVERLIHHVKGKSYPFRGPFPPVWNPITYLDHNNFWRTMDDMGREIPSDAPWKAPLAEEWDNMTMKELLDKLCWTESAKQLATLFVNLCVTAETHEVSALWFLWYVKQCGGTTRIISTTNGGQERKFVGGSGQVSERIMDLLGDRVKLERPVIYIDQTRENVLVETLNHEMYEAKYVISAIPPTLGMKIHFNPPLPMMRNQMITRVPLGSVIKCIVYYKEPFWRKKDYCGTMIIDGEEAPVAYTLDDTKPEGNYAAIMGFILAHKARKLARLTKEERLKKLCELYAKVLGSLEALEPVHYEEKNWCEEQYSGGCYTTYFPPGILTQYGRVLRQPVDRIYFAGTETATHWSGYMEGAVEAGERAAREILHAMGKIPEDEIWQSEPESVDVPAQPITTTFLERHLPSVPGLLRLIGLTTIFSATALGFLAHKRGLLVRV

[4] = target: T2, Amine oxidase [flavin-containing] A (Homo sapiens, UniProt P21397); test: Inhibition of human recombinant MAO-A assessed as inhibition of 4-hydroxyquinoline formation using kynuramine as substrate by fluorescence spectrophotometry analysis
T2 sequence (P21397 whole entry): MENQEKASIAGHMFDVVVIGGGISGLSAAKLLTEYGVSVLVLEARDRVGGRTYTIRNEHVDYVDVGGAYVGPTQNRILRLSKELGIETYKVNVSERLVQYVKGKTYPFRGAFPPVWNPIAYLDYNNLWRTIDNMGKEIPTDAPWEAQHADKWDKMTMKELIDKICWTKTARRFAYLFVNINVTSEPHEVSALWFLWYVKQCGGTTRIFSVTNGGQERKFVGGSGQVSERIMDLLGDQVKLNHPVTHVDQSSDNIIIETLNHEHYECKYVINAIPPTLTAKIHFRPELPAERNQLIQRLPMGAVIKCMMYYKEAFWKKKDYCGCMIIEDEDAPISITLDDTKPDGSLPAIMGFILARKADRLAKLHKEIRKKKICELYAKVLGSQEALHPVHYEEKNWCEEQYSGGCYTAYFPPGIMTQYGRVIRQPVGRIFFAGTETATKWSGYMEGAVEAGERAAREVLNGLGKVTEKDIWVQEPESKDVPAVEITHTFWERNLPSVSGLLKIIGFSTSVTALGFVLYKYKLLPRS
Procedure, shortened: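 Recombinant human MAO-A with kynuramine as substrate. The 4-hydroxyquinoline product was quantified by fluorescence spectrophotometry, and IC50 values were determined.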

[5] = target: Carbonic anhydrase 9 (Homo sapiens) (UniProt Q16790); test: Binding affinity to human CA9 by phenol red dye based stopped flow CO2 hydration assay; conditions: filed as activator; procedure, shortened: as §1
[6] = target: Carbonic anhydrase 5B, mitochondrial (Homo sapiens) (UniProt Q9Y2D0); test: Binding affinity to human CA5b by phenol red dye based stopped flow CO2 hydration assay; conditions: filed as activator; procedure, shortened: as §1
[7] = target: Carbonic anhydrase 12 (Homo sapiens) (UniProt O43570); test: Binding affinity to human CA12 by phenol red dye based stopped flow CO2 hydration assay; conditions: filed as activator; procedure, shortened: as §1
[8] = target: Carbonic anhydrase 13 (Homo sapiens) (UniProt Q8N1Q1); test: Binding affinity to human CA13 by phenol red dye based stopped flow CO2 hydration assay; conditions: filed as activator; procedure, shortened: as §1
[9] = target: Carbonic anhydrase 5A, mitochondrial (Homo sapiens) (UniProt P35218); test: Binding affinity to human CA5a by phenol red dye based stopped flow CO2 hydration assay; conditions: filed as activator; procedure, shortened: as §1
[10] = target: Carbonic anhydrase 7 (Homo sapiens) (UniProt P43166); test: Binding affinity to human CA7 by phenol red dye based stopped flow CO2 hydration assay; conditions: filed as activator; procedure, shortened: as §1
[11] = target: Carbonic anhydrase 2 (Homo sapiens) (UniProt P00918); test: Binding affinity to human CA2 by phenol red dye based stopped flow CO2 hydration assay; procedure, shortened: as §1
[12] = target: Carbonic anhydrase 6 (Homo sapiens) (UniProt P23280); test: Binding affinity to human CA6 by phenol red dye based stopped flow CO2 hydration assay; conditions: filed as activator; procedure, shortened: as §1
[13] = target: Carbonic anhydrase 3 (Homo sapiens) (UniProt P07451); test: Binding affinity to human CA3 by phenol red dye based stopped flow CO2 hydration assay; conditions: filed as activator; procedure, shortened: as §1
[14] = target: Carbonic anhydrase 4 (Homo sapiens) (UniProt P22748); test: Binding affinity to human CA4 by phenol red dye based stopped flow CO2 hydration assay; conditions: filed as activator; procedure, shortened: as §1
Mus musculus [15] = test: Pro-cognitive activity in C57Bl6 mouse assessed as attenuation of long-term memory deficit by measuring increase in exploration time for novel juvenile at 50 nmol/uL, icv measured after 48 hrs by novel object recognition test; assay type: functional, organism-based
Procedure, shortened: (§2)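 Male adult C57Bl6 mice (8–9 weeks), lateral-ventricle cannula implanted 7 days earlier. Social recognition: 10-min habituation to arena with two empty cups; 24 h later 10-min acquisition with an unfamiliar juvenile (3–4 weeks) under one wire cup. Immediately after, 5 µL i.c.v. infusion at 1 µL/min. Retention at 48 h with familiar and novel juvenile; percentage time exploring each cup (snout-to-cup contact).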

Mus musculus [16] = test: Pro-cognitive activity in C57Bl6 mouse assessed as attenuation of long-term memory deficit by measuring increase in exploration time for novel juvenile by measuring discrimination index at 25 nmol/uL, icv measured after 48 hrs by novel object recognition test; assay type: functional
Procedure, shortened: (§3)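 Social recognition in adult male C57Bl6 mice with intracerebroventricular cannulae. Habituation was 10 min with two empty cups. Twenty-four hours later, a novel 3–4-week-old juvenile was placed under one cup for 10 min of exploration, followed immediately by a 5 µL infusion at 1 µL/min. Retention 48 h later offered familiar versus novel juvenile, scoring snout-to-cup contact. DI = (tN−tF)/(tN+tF).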

Mus musculus [17] = test: Pro-cognitive activity in C57Bl6 mouse assessed as attenuation of long-term memory deficit by measuring increase in exploration time for novel juvenile at 25 nmol/uL, icv measured after 48 hrs by novel object recognition test; assay type: functional, organism-based; procedure, shortened: as §2
Mus musculus [18] = test: Pro-cognitive activity in C57Bl6 mouse assessed as attenuation of long-term memory deficit by measuring increase in exploration time for novel juvenile by measuring discrimination index at 50 nmol/uL, icv measured after 48 hrs by novel object recognition test; assay type: functional; procedure, shortened: as §3
Mus musculus [19] = test: Pro-cognitive activity in C57Bl6 mouse assessed as attenuation of long-term memory deficit by measuring increase in exploration time for novel object by measuring discrimination index at 50 nmol/uL, icv measured after 24 hrs by novel object recognition test; assay type: functional
Procedure, shortened: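 Novel object recognition in adult male C57Bl6 mice. Habituation was 10 min in an empty arena. Twenty-four hours later, mice explored two identical objects for 5 min, then received an immediate 5 µL lateral-ventricle infusion at 1 µL/min. A 5-min retention test with one familiar and one novel object followed 24 h later. Scores were % exploration time and DI = (tN−tF)/(tN+tF).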

Mus musculus [20] = test: Pro-cognitive activity in C57Bl6 mouse assessed as attenuation of long-term memory deficit by measuring increase in exploration time for novel object at 50 nmol/uL, icv measured after 24 hrs by novel object recognition test; assay type: functional, organism-based
Procedure, shortened: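 Male adult C57Bl6 mice (8–9 weeks), lateral-ventricle cannula implanted one week before. 10-min habituation to empty open-field arena; 24 h later, 5-min acquisition with two identical objects, followed immediately by 5 µL i.c.v. infusion at 1 µL/min. 5-min retention test 24 h after acquisition with one familiar and one novel object; percentage exploration time per object, two-way ANOVA with Bonferroni.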

Mus musculus [21] = test: Pro-cognitive activity in C57Bl6 mouse assessed as attenuation of long-term memory deficit by measuring increase in exploration time for novel object by measuring discrimination index at 25 nmol/uL, icv measured after 24 hrs by novel object recognition test

Chain of Carbonic anhydrase 14 (Homo sapiens) (Q9ULX7 whole entry): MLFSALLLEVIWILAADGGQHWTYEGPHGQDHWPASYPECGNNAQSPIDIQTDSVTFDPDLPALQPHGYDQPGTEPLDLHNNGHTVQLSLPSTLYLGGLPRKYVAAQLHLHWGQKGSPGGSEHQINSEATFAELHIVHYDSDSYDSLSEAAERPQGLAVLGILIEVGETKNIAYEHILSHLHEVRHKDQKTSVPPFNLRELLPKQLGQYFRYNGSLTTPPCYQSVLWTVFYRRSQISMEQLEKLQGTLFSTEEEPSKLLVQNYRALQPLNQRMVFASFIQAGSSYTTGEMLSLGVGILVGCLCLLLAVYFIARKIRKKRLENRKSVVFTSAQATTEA
Chain of Carbonic anhydrase 12 (Homo sapiens) (O43570 whole entry): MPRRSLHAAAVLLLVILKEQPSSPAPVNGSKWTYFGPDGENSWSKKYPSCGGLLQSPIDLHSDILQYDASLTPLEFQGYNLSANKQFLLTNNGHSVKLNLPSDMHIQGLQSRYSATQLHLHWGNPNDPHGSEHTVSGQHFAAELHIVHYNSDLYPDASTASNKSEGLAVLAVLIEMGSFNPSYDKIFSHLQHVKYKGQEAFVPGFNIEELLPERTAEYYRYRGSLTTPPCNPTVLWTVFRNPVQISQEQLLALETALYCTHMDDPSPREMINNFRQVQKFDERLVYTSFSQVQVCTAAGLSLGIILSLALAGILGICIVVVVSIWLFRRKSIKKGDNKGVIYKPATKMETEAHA
Chain of Carbonic anhydrase 7 (Homo sapiens) (P43166 whole entry): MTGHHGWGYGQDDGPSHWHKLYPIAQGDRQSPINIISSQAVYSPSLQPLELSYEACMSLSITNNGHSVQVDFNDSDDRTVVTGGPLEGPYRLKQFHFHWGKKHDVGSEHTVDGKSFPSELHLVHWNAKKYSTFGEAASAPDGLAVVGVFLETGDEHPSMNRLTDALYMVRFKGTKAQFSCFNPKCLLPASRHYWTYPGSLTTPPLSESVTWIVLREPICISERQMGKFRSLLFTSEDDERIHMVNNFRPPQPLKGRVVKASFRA
Chain of Carbonic anhydrase 13 (Homo sapiens) (Q8N1Q1 whole entry, looked up): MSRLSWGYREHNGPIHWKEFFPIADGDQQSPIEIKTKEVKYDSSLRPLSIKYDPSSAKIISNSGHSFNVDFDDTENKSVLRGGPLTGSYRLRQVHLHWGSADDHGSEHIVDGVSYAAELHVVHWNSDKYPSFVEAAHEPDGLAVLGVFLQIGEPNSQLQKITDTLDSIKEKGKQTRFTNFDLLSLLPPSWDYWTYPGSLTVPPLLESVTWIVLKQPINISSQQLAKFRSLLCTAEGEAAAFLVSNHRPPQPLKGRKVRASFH
Chain of Carbonic anhydrase 5A, mitochondrial (Homo sapiens) (P35218 whole entry): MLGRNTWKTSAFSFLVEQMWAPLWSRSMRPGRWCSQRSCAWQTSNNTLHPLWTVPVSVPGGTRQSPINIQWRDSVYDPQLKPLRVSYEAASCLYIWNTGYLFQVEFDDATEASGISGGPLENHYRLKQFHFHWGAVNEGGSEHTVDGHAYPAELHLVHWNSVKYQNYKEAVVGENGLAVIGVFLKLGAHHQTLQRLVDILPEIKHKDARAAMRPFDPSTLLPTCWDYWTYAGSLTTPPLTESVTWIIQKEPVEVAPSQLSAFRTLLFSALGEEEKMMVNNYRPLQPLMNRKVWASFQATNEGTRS
Chain of Carbonic anhydrase 3 (Homo sapiens) (P07451 whole entry): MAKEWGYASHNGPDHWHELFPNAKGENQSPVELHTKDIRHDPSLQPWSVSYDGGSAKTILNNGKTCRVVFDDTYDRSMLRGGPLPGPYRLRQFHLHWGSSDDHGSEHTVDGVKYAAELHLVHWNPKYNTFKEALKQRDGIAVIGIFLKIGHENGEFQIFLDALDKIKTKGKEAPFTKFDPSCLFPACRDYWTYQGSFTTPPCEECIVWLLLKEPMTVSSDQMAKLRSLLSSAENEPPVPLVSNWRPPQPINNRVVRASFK
Chain of Carbonic anhydrase 4 (Homo sapiens) (P22748 whole entry): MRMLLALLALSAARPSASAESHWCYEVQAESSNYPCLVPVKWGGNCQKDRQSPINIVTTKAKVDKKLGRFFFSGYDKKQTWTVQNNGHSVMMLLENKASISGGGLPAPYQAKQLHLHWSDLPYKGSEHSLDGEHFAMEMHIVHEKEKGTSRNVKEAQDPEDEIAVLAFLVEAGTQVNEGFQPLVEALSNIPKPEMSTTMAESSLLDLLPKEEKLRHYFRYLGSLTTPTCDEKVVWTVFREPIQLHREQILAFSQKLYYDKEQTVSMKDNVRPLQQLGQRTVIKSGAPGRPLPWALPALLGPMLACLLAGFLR
Chain of Carbonic anhydrase 6 (Homo sapiens) (P23280 whole entry): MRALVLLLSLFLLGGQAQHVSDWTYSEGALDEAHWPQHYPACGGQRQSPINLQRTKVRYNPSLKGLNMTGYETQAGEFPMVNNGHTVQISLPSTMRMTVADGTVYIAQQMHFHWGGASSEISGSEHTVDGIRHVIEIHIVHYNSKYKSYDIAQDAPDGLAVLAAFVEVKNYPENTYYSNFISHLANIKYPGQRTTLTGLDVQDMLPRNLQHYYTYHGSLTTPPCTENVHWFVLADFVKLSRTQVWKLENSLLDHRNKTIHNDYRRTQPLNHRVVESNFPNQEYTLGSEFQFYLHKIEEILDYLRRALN
Chain of Carbonic anhydrase 1 (Homo sapiens) (P00915 2-261 limits assumed): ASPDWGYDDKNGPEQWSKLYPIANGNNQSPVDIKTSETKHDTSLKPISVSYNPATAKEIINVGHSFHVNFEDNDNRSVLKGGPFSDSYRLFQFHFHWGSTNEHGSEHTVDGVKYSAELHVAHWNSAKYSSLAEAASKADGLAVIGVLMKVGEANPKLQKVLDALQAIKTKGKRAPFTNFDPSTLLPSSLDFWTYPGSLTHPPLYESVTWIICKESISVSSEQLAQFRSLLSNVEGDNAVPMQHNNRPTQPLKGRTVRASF
Chain of Carbonic anhydrase 5B, mitochondrial (Homo sapiens) (Q9Y2D0 whole entry): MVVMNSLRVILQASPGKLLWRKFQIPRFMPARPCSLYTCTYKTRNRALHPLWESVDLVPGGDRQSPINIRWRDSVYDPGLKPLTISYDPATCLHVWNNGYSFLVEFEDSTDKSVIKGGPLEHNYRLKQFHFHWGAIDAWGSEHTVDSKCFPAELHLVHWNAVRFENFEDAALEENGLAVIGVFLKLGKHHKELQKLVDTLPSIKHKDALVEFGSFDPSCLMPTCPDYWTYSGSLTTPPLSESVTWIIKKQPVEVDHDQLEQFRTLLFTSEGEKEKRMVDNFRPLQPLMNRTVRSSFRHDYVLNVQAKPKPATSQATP

| Structure (SMILES) | Ka [1] [µM] | Ka [2] [µM] | IC50 [3] [µM] | IC50 [4] [µM] | Ka [5] [µM] | Ka [6] [µM] | Ka [7] [µM] | Ka [8] [µM] | Ka [9] [µM] | Ka [10] [µM] | Ka [11] [µM] | Ka [12] [µM] | Ka [13] [µM] | Ka [14] [µM] | other results |
| --- | --- | --- | --- | --- | --- | --- | --- | --- | --- | --- | --- | --- | --- | --- | --- |
| COc1ccc([Te]CC(C)N)cc1 (stereo not drawn) | 4.6 | 9.5 | 84.2 | 14 | 47.9 | 22.5 | 52.8 | 38.2 | 3.3 | 44.9 | > 100 | 37.8 | 77.3 | 8.2 |  |
| Cc1ccc([Se]CC(C)N)cc1 (stereo not drawn) | 5.2 | 8.3 | 36.5 | 2.03 | 82.5 | 15.7 | 89.7 | 68.6 | 9.1 | 10.4 | > 100 | 30.5 | 20.3 | 2.2 |  |
| COc1ccc([Se]CC(C)N)cc1 (stereo not drawn) | 21.4 | 8.7 | 36.8 | 1.21 | 73.2 | 25.8 | 68.8 | 60.4 | 20.3 | 23.3 | > 100 | 46.4 | 66.8 | 8.7 |  |
| CC(N)C[Se]c1ccc(N(C)C)cc1 (stereo not drawn) | 22.1 | 6.7 | 21.3 | 7.15 | 70.1 | 21.8 | 58.5 | 44.1 | 14 | 12.1 |  | 76.5 | 72.6 | 9.4 | Ka ([11]; filed as activator): 45.1 µM |
| Cc1ccccc1[Se]CC(C)N (stereo not drawn) | 12.1 | 4.7 | 16.7 | 5.17 | 83.3 | 23.7 | 51.8 | 49.3 | 20 | 14.2 | > 100 | 71.6 | 54.1 | 2.7 |  |
| Cc1ccc([Te]CC(C)N)cc1 (stereo not drawn) | 8.2 | 2.4 |  | 6.66 | 74.4 | 15.7 | 80.4 | 82.7 | 4 | 21.9 | > 100 | 23.6 | 73.5 | 5.3 |  |
| COc1cc([Te]CC(C)N)cc(OC)c1OC (stereo not drawn) | 9.5 | 1.2 |  |  | 85.2 | 29.5 | 32.7 | 58.3 | 9.4 | 14.3 | > 100 | 69.2 | 60.6 | 4.4 |  |
| CC(N)C[Se]c1ccc(F)cc1 (stereo not drawn) | 19.6 | 2.6 | 13.4 | 10.5 | 22.8 | 20.2 | 90.6 | 46.9 | 13.1 | 13.4 | > 100 | 48.5 | 13.1 | 6.1 |  |
| N[C@H](Cc1ccccc1)C(=O)O [D-PHENYLALANINE] |  |  |  |  |  |  |  |  |  |  |  |  |  |  | Activity (Mus musculus [15]): Active; Activity_index (Mus musculus [16]): 0.009; Activity (Mus musculus [17]): inactive; Activity_index (Mus musculus [18]): 0.291; Activity_index (Mus musculus [19]): 0.375; Activity (Mus musculus [20]): Active; Activity_index (Mus musculus [21]): 0.075 |
| CC(N)CSc1cccc(Br)c1 (stereo not drawn) | 13.5 | 2.9 |  | 7.82 | 77.9 | 11.5 | 87.9 | 49.3 | 12.9 | 11.4 | > 100 | 30.9 | 91.7 | 2.2 |  |
| CC(N)C[Te]c1ccccc1 (stereo not drawn) | 9.9 | 3.2 |  | 25.4 | 22.2 | 21.7 | 52.5 | 49.7 | 14.2 | 41.2 | > 100 | 73.1 | 59.7 | 5.9 |  |
| CC(N)CSc1ccc(Br)cc1 (stereo not drawn) | 7.7 | 3.8 |  | 3.89 | 63.3 | 22.7 | 72.9 | 54.4 | 12.4 | 14.8 | > 100 | 61.6 | 5.4 | 7.4 |  |
| CC(N)CSc1ccccc1Br (stereo not drawn) | 9.5 | 3.6 | 64.8 | 0.724 | 56.6 | 12.8 | 46.7 | 90.9 | 13.3 | 23.2 | > 100 | 55.9 | 70.8 | 2.4 |  |
| Cc1cccc(C)c1[Se]CC(C)N (stereo not drawn) | 6 | 1.1 | 2.79 | 1.68 | 81.2 | 22.7 | 78.2 | 83.3 | 20.9 | 21.4 | > 100 | 31.4 | 90.8 | 9.5 |  |

Source: ChEMBL document CHEMBL5247599, “New β-arylchalcogeno amines with procognitive properties targeting Carbonic Anhydrases and Monoamine Oxidases” (Eur J Med Chem, 2022)
